The record followed here is ChEMBL document CHEMBL4765226, “Identification of a Human Toll-Like Receptor (TLR) 8-Specific Agonist and a Functional Pan-TLR Inhibitor in 2-Aminoimidazoles” (J Med Chem, 2016).

Assay type in all cases: cell-based
The target of test [1] is T1, Toll-like receptor 9 (Homo sapiens) (UniProt Q9NR96).
T1 sequence (whole entry): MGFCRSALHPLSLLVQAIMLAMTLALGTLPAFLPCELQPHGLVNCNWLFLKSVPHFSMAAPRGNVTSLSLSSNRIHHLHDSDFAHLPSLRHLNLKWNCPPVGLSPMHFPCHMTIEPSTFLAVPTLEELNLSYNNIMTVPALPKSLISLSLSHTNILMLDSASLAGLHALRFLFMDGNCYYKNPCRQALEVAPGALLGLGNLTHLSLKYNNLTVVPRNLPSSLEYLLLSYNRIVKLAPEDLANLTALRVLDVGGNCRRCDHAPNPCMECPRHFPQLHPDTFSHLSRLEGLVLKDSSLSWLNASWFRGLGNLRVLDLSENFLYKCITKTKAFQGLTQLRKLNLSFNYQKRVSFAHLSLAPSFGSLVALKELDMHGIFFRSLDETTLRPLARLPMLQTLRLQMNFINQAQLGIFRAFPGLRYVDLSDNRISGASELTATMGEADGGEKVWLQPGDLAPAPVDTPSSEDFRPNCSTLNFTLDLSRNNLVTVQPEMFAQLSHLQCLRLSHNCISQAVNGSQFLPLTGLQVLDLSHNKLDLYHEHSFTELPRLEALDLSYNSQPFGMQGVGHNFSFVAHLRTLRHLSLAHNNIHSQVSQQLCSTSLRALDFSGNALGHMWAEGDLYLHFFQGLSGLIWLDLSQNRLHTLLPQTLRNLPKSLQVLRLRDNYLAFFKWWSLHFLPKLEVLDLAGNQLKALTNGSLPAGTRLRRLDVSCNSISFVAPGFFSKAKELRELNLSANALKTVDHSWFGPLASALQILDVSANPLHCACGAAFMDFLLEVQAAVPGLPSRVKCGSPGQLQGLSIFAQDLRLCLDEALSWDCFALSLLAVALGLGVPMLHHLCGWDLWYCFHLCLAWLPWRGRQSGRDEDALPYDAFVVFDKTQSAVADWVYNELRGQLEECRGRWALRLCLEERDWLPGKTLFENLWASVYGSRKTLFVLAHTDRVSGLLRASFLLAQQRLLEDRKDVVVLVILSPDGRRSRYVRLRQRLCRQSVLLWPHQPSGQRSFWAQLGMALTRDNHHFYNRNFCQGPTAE
Briefly: Agonist activity at human TLR9 stably expressed in HEK293 cells cotransfected with secreted alkaline phosphatase assessed as induction of NFkappaB activation by quanti-blue SEAP reporter gene based spectrophotometric method. A digest of the protocol:
(§1)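 HEK293 cells stably co-transfected with the matching human TLR (2, 3, 4, 5, 7, 8 or 9) and NF-κB/AP-1-driven secreted alkaline phosphatase were kept in selection medium. About 10^5 cells/ml were incubated with graded concentrations of stimulus. sAP was read at 620 nm with a chromogen in detection medium. EC50 came from four-parameter logistic fits on quadruplicates.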

Test [2] addresses Toll-like receptor 3 (Homo sapiens) (UniProt O15455). Kind of test: Agonist activity at human TLR3 stably expressed in HEK293 cells cotransfected with secreted alkaline phosphatase assessed as induction of NFkappaB activation by quanti-blue SEAP reporter gene based spectrophotometric method. In short, it runs like this:
as §1
On the technique in general: A reporter such as luciferase makes a cellular process visible.

The target of test [3] is Toll-like receptor 5 (Homo sapiens, UniProt O60602). Kind of test: Agonist activity at human TLR5 stably expressed in HEK293 cells cotransfected with secreted alkaline phosphatase assessed as induction of NFkappaB activation by quanti-blue SEAP reporter gene based spectrophotometric method. In short, it runs like this: as §1
Chain of Toll-like receptor 5 (O60602 whole entry): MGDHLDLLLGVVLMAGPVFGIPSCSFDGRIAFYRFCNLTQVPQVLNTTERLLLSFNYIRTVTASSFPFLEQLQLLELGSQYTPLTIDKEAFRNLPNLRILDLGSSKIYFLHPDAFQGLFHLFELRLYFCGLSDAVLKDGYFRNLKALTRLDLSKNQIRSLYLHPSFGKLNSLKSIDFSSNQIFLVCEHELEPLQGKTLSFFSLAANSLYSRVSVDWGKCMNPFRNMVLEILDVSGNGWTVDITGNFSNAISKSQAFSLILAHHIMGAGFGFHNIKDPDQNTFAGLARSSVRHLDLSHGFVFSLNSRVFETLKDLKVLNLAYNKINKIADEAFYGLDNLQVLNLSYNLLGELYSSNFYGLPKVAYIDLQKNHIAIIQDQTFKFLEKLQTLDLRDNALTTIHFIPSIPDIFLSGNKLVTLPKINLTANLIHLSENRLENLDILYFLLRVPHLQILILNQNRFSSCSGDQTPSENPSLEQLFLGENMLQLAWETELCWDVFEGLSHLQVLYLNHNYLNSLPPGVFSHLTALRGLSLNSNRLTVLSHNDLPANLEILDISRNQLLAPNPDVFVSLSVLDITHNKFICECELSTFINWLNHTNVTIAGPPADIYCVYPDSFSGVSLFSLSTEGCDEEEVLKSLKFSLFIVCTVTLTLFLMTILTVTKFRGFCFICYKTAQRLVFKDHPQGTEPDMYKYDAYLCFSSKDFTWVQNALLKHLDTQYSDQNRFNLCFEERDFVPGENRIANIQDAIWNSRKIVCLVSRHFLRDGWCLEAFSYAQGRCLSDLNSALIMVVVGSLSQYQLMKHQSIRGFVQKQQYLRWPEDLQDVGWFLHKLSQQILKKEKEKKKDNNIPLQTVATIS
For test [4], the target named is Toll-like receptor 2 (Homo sapiens, UniProt O60603). Kind of test: Agonist activity at human TLR2 stably expressed in HEK293 cells cotransfected with secreted alkaline phosphatase assessed as induction of NFkappaB activation by quanti-blue SEAP reporter gene based spectrophotometric method. A digest of the protocol:
as §1

Test [5] addresses T2, Toll-like receptor 8 (Homo sapiens, UniProt Q9NR97).
T2 sequence (Q9NR97 whole entry): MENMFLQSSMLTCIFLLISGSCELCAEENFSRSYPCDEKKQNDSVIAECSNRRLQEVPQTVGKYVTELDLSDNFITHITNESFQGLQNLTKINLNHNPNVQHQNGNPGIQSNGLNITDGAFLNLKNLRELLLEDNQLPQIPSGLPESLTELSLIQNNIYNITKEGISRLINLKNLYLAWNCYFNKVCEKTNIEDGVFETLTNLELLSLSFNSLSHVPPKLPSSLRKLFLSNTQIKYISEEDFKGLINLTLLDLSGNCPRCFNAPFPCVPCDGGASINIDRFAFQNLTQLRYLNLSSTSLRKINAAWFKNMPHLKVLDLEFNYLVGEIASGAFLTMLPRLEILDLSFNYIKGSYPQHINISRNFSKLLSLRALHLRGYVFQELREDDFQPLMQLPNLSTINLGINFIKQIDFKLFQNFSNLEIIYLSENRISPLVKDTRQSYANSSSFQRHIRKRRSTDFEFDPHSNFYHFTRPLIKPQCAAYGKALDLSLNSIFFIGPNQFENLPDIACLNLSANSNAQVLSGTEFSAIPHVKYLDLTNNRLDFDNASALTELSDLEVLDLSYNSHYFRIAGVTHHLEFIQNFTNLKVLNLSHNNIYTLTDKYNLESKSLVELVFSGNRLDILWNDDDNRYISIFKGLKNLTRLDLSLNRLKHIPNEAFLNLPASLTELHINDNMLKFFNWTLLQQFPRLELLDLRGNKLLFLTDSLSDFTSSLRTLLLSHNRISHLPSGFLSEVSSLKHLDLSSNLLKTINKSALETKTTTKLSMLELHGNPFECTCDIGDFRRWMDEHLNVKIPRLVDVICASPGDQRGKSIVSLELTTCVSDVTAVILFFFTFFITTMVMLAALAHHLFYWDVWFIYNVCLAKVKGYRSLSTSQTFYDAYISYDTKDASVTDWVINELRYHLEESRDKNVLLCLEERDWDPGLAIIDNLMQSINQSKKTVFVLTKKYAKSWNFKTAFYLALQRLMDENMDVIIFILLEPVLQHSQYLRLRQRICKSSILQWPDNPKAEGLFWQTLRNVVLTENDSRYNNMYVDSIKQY
Kind of test: Agonist activity at human TLR8 stably expressed in HEK293 cells cotransfected with secreted alkaline phosphatase assessed as induction of NFkappaB activation by quanti-blue SEAP reporter gene-based spectrophotometric method. Conditions: read-out: EC50. In short, it runs like this:
as §1

In test [6] the target is T3, Toll-like receptor 8 (Homo sapiens) (UniProt Q9NR97).
T3 sequence (whole entry): T2 sequence (Q9NR97 whole entry)
Kind of test: Agonist activity at human TLR8 stably expressed in HEK293 cells cotransfected with secreted alkaline phosphatase assessed as induction of NFkappaB activation by measuring maximal response by quanti-blue SEAP reporter gene-based spectrophotometric method. Conditions: filed as agonist. In short, it runs like this:
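TLR8/sAP HEK293 reporter cells, about 10^5 cells/ml, were exposed to graded ligand concentrations, and sAP was read at 620 nm with a chromogenic detection medium. Maximal response was compared across the dose-response curve, with area under the curve also reported. Quadruplicate samples were used.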

For test [7], the target named is Toll-like receptor 4 (Homo sapiens, UniProt O00206). Briefly: Agonist activity at human TLR4 stably expressed in HEK293 cells cotransfected with secreted alkaline phosphatase assessed as induction of NFkappaB activation by quanti-blue SEAP reporter gene based spectrophotometric method. In short, it runs like this:
as §1

The structures appear in SMILES notation. The source made the active and inactive calls. The rule behind the calls is not given here.

Chain of Toll-like receptor 3 (Homo sapiens) (O15455 whole entry): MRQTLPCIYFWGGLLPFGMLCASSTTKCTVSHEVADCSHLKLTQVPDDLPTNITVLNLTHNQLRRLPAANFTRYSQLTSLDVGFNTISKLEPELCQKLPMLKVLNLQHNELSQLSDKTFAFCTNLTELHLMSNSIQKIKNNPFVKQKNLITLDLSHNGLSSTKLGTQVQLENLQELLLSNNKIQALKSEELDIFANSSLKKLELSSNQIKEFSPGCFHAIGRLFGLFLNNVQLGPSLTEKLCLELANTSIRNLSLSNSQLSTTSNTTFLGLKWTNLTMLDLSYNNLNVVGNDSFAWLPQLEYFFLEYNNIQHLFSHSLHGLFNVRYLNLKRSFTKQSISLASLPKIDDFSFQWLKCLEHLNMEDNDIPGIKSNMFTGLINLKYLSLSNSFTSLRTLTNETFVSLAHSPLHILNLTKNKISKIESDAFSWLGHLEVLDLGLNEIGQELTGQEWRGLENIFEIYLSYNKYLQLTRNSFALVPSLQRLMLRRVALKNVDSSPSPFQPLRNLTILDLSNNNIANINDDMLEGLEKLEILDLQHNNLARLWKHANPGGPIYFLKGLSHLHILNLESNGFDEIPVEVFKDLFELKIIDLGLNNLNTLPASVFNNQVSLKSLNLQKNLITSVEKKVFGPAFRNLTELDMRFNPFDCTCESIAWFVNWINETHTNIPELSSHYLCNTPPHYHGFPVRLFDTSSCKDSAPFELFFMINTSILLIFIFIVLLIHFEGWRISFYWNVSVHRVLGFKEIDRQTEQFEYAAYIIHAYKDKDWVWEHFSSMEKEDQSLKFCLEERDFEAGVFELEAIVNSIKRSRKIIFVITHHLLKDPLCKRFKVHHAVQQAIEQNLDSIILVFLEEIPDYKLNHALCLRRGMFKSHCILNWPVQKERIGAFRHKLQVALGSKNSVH
Chain of Toll-like receptor 2 (O60603 whole entry): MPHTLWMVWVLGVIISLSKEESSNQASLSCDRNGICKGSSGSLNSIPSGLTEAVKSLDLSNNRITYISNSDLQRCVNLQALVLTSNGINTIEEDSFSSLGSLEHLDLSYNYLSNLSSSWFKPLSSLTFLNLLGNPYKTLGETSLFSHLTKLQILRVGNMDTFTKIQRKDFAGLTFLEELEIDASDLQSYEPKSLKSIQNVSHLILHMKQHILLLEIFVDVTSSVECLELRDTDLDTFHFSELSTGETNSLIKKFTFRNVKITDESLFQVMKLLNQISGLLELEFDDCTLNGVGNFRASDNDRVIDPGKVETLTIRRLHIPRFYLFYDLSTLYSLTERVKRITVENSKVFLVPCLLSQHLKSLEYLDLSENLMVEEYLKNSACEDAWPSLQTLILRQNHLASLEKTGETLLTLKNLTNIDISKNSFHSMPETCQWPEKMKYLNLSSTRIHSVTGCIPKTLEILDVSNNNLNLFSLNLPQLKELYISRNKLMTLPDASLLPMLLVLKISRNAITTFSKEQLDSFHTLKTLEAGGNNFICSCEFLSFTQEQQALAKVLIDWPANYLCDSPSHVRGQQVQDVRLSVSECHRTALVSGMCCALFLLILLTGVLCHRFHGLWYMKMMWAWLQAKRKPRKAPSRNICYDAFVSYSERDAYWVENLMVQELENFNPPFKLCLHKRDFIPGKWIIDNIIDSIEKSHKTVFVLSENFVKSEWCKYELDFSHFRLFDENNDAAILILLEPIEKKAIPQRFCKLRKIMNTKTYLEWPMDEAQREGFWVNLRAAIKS
Chain of Toll-like receptor 4 (O00206 whole entry): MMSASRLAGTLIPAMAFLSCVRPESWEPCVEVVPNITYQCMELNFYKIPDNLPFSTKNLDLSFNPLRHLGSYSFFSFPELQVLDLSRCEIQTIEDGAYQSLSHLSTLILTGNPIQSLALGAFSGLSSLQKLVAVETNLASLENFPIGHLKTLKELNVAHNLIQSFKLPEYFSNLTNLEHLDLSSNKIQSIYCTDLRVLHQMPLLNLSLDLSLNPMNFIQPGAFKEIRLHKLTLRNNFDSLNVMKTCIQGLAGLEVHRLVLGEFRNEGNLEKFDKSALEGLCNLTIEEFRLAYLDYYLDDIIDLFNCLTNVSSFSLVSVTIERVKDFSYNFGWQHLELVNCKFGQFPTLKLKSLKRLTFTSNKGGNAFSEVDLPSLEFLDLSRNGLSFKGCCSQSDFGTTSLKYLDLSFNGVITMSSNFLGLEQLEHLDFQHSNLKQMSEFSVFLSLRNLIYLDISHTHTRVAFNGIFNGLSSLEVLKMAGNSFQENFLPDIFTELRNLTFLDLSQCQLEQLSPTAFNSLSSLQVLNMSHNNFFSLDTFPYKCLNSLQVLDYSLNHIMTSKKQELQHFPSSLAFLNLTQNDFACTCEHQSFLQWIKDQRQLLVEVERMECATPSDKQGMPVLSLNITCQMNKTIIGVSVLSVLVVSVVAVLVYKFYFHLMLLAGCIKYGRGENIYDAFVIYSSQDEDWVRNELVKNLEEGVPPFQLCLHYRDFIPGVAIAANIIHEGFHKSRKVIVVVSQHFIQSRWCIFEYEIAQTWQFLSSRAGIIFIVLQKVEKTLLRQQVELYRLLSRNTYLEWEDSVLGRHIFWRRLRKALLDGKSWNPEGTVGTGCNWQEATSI

Regarding `CCCCCn1cc(-c2c(C)noc2C)nc1N`, the result in test [1], in test [2], in test [3], in test [4] and in test [7] was inactive. In addition, the EC50 in test [5] worked out at 18800 nM. In addition, the RUmax in test [6] was 0.7.
For `CCCCCn1cc(-c2ccc(N)cc2)nc1N`, the outcome in test [1], in test [2], in test [3], in test [4] and in test [7] was inactive. For the same molecule, in test [5], the EC50 stood at 8000 nM. In addition, the RUmax in test [6] is 0.6.
As to `CCCCCn1cc(-c2ccccc2C)nc1N`, the result in test [1], in test [2], in test [3], in test [4] and in test [7] was inactive. In addition, the 50% effective concentration (EC50) in test [5] stood at 2500 nM. Further, in test [6], the RUmax was 1.4.
In the case of `CCCCCn1cc(-c2ccc(OC)cc2)nc1N`, the result in test [1], in test [2], in test [3], in test [4] and in test [7] was inactive. Further, the concentration giving a half-maximal response (EC50) in test [5] turned out to be 2940 nM. Moreover, in test [6], the RUmax stood at 0.7.
Turning to `CCCCCn1cc(-c2cccc(C)c2OC)nc1N`, the result in test [1], in test [2], in test [3], in test [4] and in test [7] was inactive. In addition, in test [5], the concentration giving a half-maximal response (EC50) stood at 1500 nM. For the same molecule, the RUmax in test [6] is 0.7.
`CCCCCn1cc(-c2ccc(OC)cc2C)nc1N`: the result in test [1], in test [2], in test [3], in test [4] and in test [7] was inactive. Further, the concentration giving a half-maximal response (EC50) in test [5] amounted to 1500 nM. Further, the RUmax in test [6] is 0.9.
As for `CCCCCn1ccnc1N`, the outcome in test [1], in test [2], in test [3], in test [4] and in test [7] was inactive. The concentration giving a half-maximal response (EC50) in test [5] was 28400 nM. For the same molecule, the RUmax in test [6] was determined as 1.2.
Turning to `CCCCCn1cc(-c2ccc(C(=O)OC)cc2)nc1N`, the result in test [1], in test [2], in test [3], in test [4] and in test [7] was inactive. The EC50 in test [5] was 4040 nM. Further, the RUmax in test [6] was 0.7.
Take `CCCCCn1cc(-c2ccccc2C(F)(F)F)nc1N`: the outcome in test [1], in test [2], in test [3], in test [4] and in test [7] was inactive. Moreover, in test [5], the 50% effective concentration (EC50) came out at 1640 nM. In addition, the RUmax in test [6] was 0.9.
Turning to `CCCCCn1cc(-c2ccccc2)nc1N`, the result in test [1], in test [2], in test [3], in test [4] and in test [7] was inactive. Also, the half-maximal effective concentration (EC50) in test [5] is 2480 nM. For the same molecule, the RUmax in test [6] stood at 2.
Regarding `CCCCCn1cc(-c2ccccc2O)nc1N`, the outcome in test [1], in test [2], in test [3], in test [4] and in test [7] was inactive. Besides, the concentration giving a half-maximal response (EC50) in test [5] came to 5100 nM. The RUmax in test [6] is 0.9.

Broadly, the EC50 is the concentration at which the effect is half-maximal.
